High-throughput results: PubChem, several laboratories
CRFBP-R2 agonist = CRF-BP/CRF-R2 complex agonism; HEK293 CRF-R2/CRF-BP, calcium dye fluorescence (FLIPR); percent of saturating CRF peptide response; actives 0.46% (n = 350,000); activation, % at 13.2 µM; AID 588473;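 active means activation of at least 50%, plus an integration ratio under a set limit after plate pattern correction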
DDE Tn7 FP inh = inhibitors of Tn7 peptide binding to human fibrin DD(E). actives 0.13% (n = 370,000). FP displacement of FITC-Tn7 peptide from fibrin DD(E); 0% = median of compound wells per plate. P02675. inhibition, % at 8.3 µM;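 active means inhibition above the mean of compounds falling within the control limits plus 3 SD of them, cut at about 14% in these data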
Target sequence (P02675 whole entry, looked up): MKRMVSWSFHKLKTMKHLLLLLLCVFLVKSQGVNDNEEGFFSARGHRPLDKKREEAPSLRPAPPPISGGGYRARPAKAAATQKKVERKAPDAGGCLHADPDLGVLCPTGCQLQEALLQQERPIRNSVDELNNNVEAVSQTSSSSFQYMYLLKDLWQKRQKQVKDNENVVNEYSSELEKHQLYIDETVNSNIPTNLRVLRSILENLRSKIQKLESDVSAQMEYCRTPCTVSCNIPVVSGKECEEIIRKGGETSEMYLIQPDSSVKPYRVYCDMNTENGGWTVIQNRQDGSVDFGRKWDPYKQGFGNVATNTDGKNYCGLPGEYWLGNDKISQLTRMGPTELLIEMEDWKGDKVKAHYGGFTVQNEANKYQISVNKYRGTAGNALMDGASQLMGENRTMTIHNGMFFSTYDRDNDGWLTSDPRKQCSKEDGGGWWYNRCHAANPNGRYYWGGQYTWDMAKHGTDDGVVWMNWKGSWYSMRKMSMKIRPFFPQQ
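Assay system: Human clot-derived fibrin DD(E) complex | Buffer or medium: Tris/NaCl/CaCl2 buffer, pH 7.8 | Repeats: One replicate per compound | Benchmarks: Aha-Tn7 high control | Measure: % inhibition scaled between sample-field median and high-control FP | Schedule: 10 min plus 3 h, room temperature | Signal: Fluorescence polarization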
CRFBP-R2 block = blocks CRF-induced signaling of the CRF-BP/CRF-R2 complex | HEK293 CRF-R2/CRF-BP, CRF-induced calcium fluorescence | inhibition, % at 11.8 µM | actives 0.59% (n = 350,000) | AID 588475;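 active means inhibition of the ligand-induced calcium signal above about 50% at the single tested concentration, limit read from the data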
DDE Tn6 FP inh = inhibitors of Tn6 peptide binding to human fibrin DD(E); P02675; Fibrin DD(E) TRITC-Tn6 fluorescence polarization displacement; inhibition, % at 8.3 µM; actives 0.21% (n = 370,000); AID 720509;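 active means inhibition above a per-campaign cutoff: mean of compounds within control limits plus 3 SD, cut at about 15% in these data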
Large screens that a line does not name were inactive. A selection: hits, their analogues and other compounds. The true share with any hit is near 1.3%.

O=C(CCC(=O)N1CCOc2ccccc21)NC1CCCCCC1	CRFBP-R2 block 74
COc1ccccc1S(=O)(=O)Cc1ccc(C(=O)NCc2ccccc2)o1	CRFBP-R2 block 55
CC1CN(C(=O)c2ccc(NS(=O)(=O)c3ccc(C(C)(C)C)cc3)cc2)CC(C)O1 (stereo not given)	CRFBP-R2 agonist 57
CC1(C)CC(CCN(Cc2ccccc2)C(=O)c2ccco2)(c2ccccc2)CCO1 (stereo not given)	none
O=C(c1cc2nc(-c3ccccc3)cc(-c3ccccc3)n2n1)N1CCN(C(=O)c2ccco2)CC1	CRFBP-R2 block 55
COc1cc2c(cc1OC)C(c1c(Cl)cccc1Cl)NC(=O)C2 (stereo not given)	CRFBP-R2 agonist 52
CC1=C(c2ccccc2)C(O)(c2ccccc2)C(C)C1=O (stereo not given)	CRFBP-R2 block 59
COc1ccccc1C(=O)N1CCC2CCN(C(=O)c3ccccc3)C2C1 (stereo not given)	none (no result: CRFBP-R2 agonist, CRFBP-R2 block)
Cc1ccc(S(=O)(=O)c2nnn3c2nc(N2CCCCC2)c2ccccc23)cc1	CRFBP-R2 block 51
CC[C@]12c3[nH]c4ccc(Cl)cc4c3CCN1C(=O)[C@@H](CC(=O)NCCCN(C)C)C[C@@H]2C(=O)N1CCN(C(=O)c2ccco2)CC1	none
O=C(CN1c2cccc3cccc(c23)S1(=O)=O)NC1CCCCC1	CRFBP-R2 block 70
O=C(CNS(=O)(=O)c1ccc(Cl)s1)N1CCN(c2ccccn2)CC1	none (no result: CRFBP-R2 agonist, CRFBP-R2 block)
CC(O)CN(CC(C)O)c1ccc2c(c1)Cc1cc([N+](=O)[O-])ccc1-2 (stereo not given)	CRFBP-R2 agonist 197
COc1ccc2c(c1)c(CC(=O)Nc1ccccc1OC)c(C)n2C(=O)c1ccc(Cl)cc1	none
CNC(=O)CCc1nc(-c2ccc(C(C)C)cc2)no1	none (no result: CRFBP-R2 agonist, CRFBP-R2 block)
COC(=O)[C@]12C[C@H](CC(=O)NCc3ccc(OC)c(OC)c3)C(=O)N(Cc3ccco3)C1=C[C@H](C(C)(C)C)O[C@@H]2C	none (no result: CRFBP-R2 agonist, CRFBP-R2 block)
O=[N+]([O-])c1cccc(/C=N\N=C2c3ccccc3-c3ccccc32)c1O	CRFBP-R2 block 58
C/C(=C/c1[nH]c(N)[n+](CC2CC2)c1Cc1ccccc1)Cn1[nH]c(=O)n(-c2ccccc2)c1=O	none (no result: CRFBP-R2 agonist, CRFBP-R2 block)
Cc1ccsc1C1NC(=O)c2c(sc3c2CCN(C)C3)N1 (stereo not given)	CRFBP-R2 agonist 65
CSc1nnc(C)c(/C=C/NOCc2ccc(Cl)cc2)n1	none
C#CCNC(=O)C1=C[C@@H](c2ccc(Br)cc2)[C@H](CCCO)[C@@H](OCC)O1	none
Cc1ccccc1CN(C)C(=O)COC(=O)c1ccc2[nH]c(C)c(C)c2c1	CRFBP-R2 block 64
Cc1[nH]c2ccc(C(=O)OC(C)C(=O)NCc3ccccc3)cc2c1C (stereo not given)	none
CN(CC(=O)Nc1ccc2c(c1)OCCO2)CC(=O)Nc1ccc(F)c(F)c1F	CRFBP-R2 block 68
Cc1ccc(NC(=O)COC(=O)CCC(=O)c2cccs2)c(Br)c1	CRFBP-R2 block 59
O=C(NN=Cc1c(O)ccc2ccccc12)c1ccncc1	CRFBP-R2 agonist 149
COc1ccc(NS(=O)(=O)c2ccc(C(=O)N3CCC(C)CC3)cc2)cc1	CRFBP-R2 agonist 65
NC(=S)N/N=C/c1cccc(O)c1O	none
Cc1ccc(S(=O)(=O)Nc2ccc(NC(=O)c3c(F)c(F)c(F)c(F)c3F)cc2)cc1	CRFBP-R2 agonist 58
COc1cc(/C=C(\C#N)c2nc3ccccc3[nH]2)cc(OC)c1O	CRFBP-R2 agonist 164
C(=Cc1c[nH]c2ccccc12)c1nccc2ccccc12	none
COC(=O)c1cc2occc2n1Cc1ccc(Cl)cc1	none
CCOC(=O)Cn1nc(C)c([N+](=O)[O-])c1C	none
COc1cc(/C=C(/C#N)c2nc3ccccc3c(=O)[nH]2)ccc1O	CRFBP-R2 agonist 68
N=C1/C(=C\c2coc3ccccc3c2=O)C(=O)N=C2SC=CN12	CRFBP-R2 agonist 181
CN(C)c1cccc(/C=C2\CC3(OC(=O)C4CCCC4)CCCN2C3)c1 (stereo not given)	none (no result: CRFBP-R2 agonist, CRFBP-R2 block)
Clc1ccc(-c2nnc(CSc3nnc(-c4cccs4)o3)o2)cc1	CRFBP-R2 block 54
COc1ccc(/C=C(\C#N)c2nc3ccccc3[nH]2)cc1O	none
COc1ccccc1C(=O)NC(=O)COC(=O)c1ccc([N+](=O)[O-])cc1	none
CCOC(=O)Nc1cc2c(c(N)n1)N=C(c1ccccc1)CN2	CRFBP-R2 agonist 65
Cc1ccc(Cn2ccsc2=NC(=O)CCl)cc1	none
Cc1ccccc1C(=O)NC1CCCCN(C(C)C)C1=O (stereo not given)	none (no result: CRFBP-R2 agonist, CRFBP-R2 block)
Cc1cc(N2CCN(C(=O)OC(C)(C)C)C[C@@H]2C)ccc1N1CCS(=O)(=O)CC1	none (no result: CRFBP-R2 agonist, CRFBP-R2 block)
CC(=O)N(C(C)=O)c1cccc(N(Cc2ccccc2)Cc2ccccc2)c1	CRFBP-R2 block 54
COC(=O)[C@]12C[C@H](CC(=O)NCc3cccc4ccccc34)C(=O)N(CCc3ccc(OC)c(OC)c3)C1=C[C@H](C(C)C)O[C@@H]2C1CC1	none (no result: CRFBP-R2 agonist, CRFBP-R2 block)
COc1ccc(S[C@]2(C(=O)N3CCOCC3)CC(=O)N(P(=O)(OC)OC)[C@@H]2c2ccc(OC)cc2)cc1	none (no result: CRFBP-R2 agonist, CRFBP-R2 block)
Cn1c(=O)cc(OCCCC(=O)NCCN2CCN(c3ccccc3F)CC2)c2ccccc21	CRFBP-R2 block 82
CCCCN(CC)CCNC(=O)c1cc2c(C)nc3ccccc3c2o1	none
COc1ccc(OC)c(C2=C/C(=C/c3ccccn3)C(=O)O2)c1	CRFBP-R2 agonist 76
CCOC(=O)/C(C)=N/NC(=O)c1ccc([N+](=O)[O-])cc1	none
Cc1cc(NC(=O)Cc2cn(C)c3ccccc23)ccc1Nc1cccnc1	none (no result: CRFBP-R2 agonist, CRFBP-R2 block)
Cc1ccc(Nc2c(O)nc[nH]c2=O)cc1	CRFBP-R2 block 73
COc1ccc(CN(CCC(c2ccccc2)c2ccc(OC(C)C)cc2)C(=O)CCl)cc1OC (stereo not given)	CRFBP-R2 block 53
CCCOc1ccc(C(=O)NNC(=S)NC(=O)c2ccccc2)cc1	CRFBP-R2 agonist 180
Cc1c(C(C)c2ccccc2O)c2ccccc2n1C (stereo not given)	none (no result: CRFBP-R2 agonist, CRFBP-R2 block)
CCOc1ccc(CCNC(=O)c2cc3sccc3n2C)cc1OCC	none
COC(=O)[C@]12C[C@H](CC(=O)NCCCCc3ccccc3)C(=O)N(Cc3ccco3)C1=C[C@H](COCc1ccccc1)O[C@@H]2C	none (no result: CRFBP-R2 agonist, CRFBP-R2 block)
COc1ccc2[nH]cc(CCNC(=S)NC3CCCC3)c2c1	CRFBP-R2 block 51
CCOc1ccccc1N=C1SC(CC(=O)Nc2ccc(OC)cc2OC)C(=O)N1CCC1=CCCCC1 (stereo not given)	CRFBP-R2 block 57
C=CCN1C=CC(=C/C=C(/C#N)C(=O)OCC)C=C1	CRFBP-R2 agonist 71
